The values below come from ChEMBL document CHEMBL3232911, “Imidazolylchromanones containing non-benzylic oxime ethers: synthesis and molecular modeling study of new azole antifungals selective against Cryptococcus gattii” (2014).

In one assay the test system is Candida albicans. Kind of assay: Antifungal activity against Candida albicans assessed as total growth inhibition by micro-broth dilution method. Format: functional. The method in brief: (§1)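 Broth microdilution following CLSI methods for yeasts and filamentous fungi. Compounds dissolved in DMSO, serially diluted in growth medium, inoculum added, incubation at 35 °C. MIC taken as the lowest concentration giving total inhibition of fungal growth. Testing done in triplicate.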
(Dilution methods test growth across graded concentrations, often in twofold steps.)

A further assay concerns Exophiala dermatitidis. The assay is described as follows: Antifungal activity against Exophiala dermatitidis assessed as total growth inhibition by micro-broth dilution method. The assay is classed as functional. In outline:
as §1

Assay [1] concerns Cryptococcus gattii species complex. Kind of assay: Antifungal activity against Cryptococcus gattii assessed as total growth inhibition by micro-broth dilution method. The assay is classed as functional, Cryptococcus bacillisporus. The method in brief: as §1
In another assay the test system is Aspergillus fumigatus. The assay is described as follows: Antifungal activity against Aspergillus fumigatus assessed as total growth inhibition by micro-broth dilution method. Format: functional. In outline:
as §1

As usually defined, the MIC is the smallest concentration in the dilution series that meets the test's criterion for growth inhibition.

`CCC(C)n1ncn(-c2ccc(N3CCN(c4ccc(OCC5COC(Cn6cncn6)(c6ccc(Cl)cc6Cl)O5)cc4)CC3)cc2)c1=O` (stereo unspecified) [ITRACONAZOLE]: the MIC is 0.25 µg/mL in the assay with Candida albicans, 0.5 µg/mL with Exophiala dermatitidis, 0.5 µg/mL in assay [1] and 4 µg/mL in the assay with Aspergillus fumigatus.

Turning to `OC(Cn1cncn1)(Cn1cncn1)c1ccc(F)cc1F` [FLUCONAZOLE], the MIC in the assay on Candida albicans was 2 µg/mL; in the assay with Exophiala dermatitidis, over 64 µg/mL; in assay [1] it was over 64 µg/mL; with Aspergillus fumigatus, over 64 µg/mL.

In the case of `Fc1ccc(OCCO/N=C2\c3ccccc3OCC2n2ccnc2)cc1.O=[N+]([O-])O` (racemic), the MIC in the assay on Candida albicans is over 64 µg/mL; with Exophiala dermatitidis it was 128 µg/mL; in assay [1] it was 4 µg/mL; in the assay with Aspergillus fumigatus, 64 µg/mL.

As to `O/N=C1\c2ccccc2OCC1n1ccnc1` (stereo unspecified), the minimum inhibitory concentration (MIC) is over 64 µg/mL in the assay on Candida albicans, over 128 µg/mL in the assay on Exophiala dermatitidis, over 64 µg/mL in assay [1] and over 64 µg/mL with Aspergillus fumigatus.

Take `Clc1ccc(OCCO/N=C2\c3ccccc3OCC2n2ccnc2)c(Cl)c1.O=[N+]([O-])O` (racemic): the MIC was over 64 µg/mL in the assay on Candida albicans, 128 µg/mL with Exophiala dermatitidis, 2 µg/mL in assay [1] and 64 µg/mL with Aspergillus fumigatus.

Turning to `Fc1cccc(OCCO/N=C2\c3ccccc3OCC2n2ccnc2)c1.O=[N+]([O-])O` (racemic), the MIC with Candida albicans was over 64 µg/mL; in the assay with Exophiala dermatitidis it was 64 µg/mL; in assay [1], 2 µg/mL; with Aspergillus fumigatus, 64 µg/mL.

With `O=[N+]([O-])O.c1ccc(OCCO/N=C2\c3ccccc3OCC2n2ccnc2)cc1` (racemic), the MIC in the assay on Candida albicans was over 64 µg/mL; with Exophiala dermatitidis, 128 µg/mL; in assay [1], 2 µg/mL; with Aspergillus fumigatus, 32 µg/mL.

With `Clc1ccc(OCCO/N=C2\c3ccccc3OCC2n2ccnc2)cc1.O=[N+]([O-])O` (racemic), the MIC in the assay on Candida albicans is over 64 µg/mL; in the assay on Exophiala dermatitidis, 64 µg/mL; in assay [1], 4 µg/mL; in the assay with Aspergillus fumigatus, 64 µg/mL.

Regarding `Clc1cccc(OCCO/N=C2\c3ccccc3OCC2n2ccnc2)c1.O=[N+]([O-])O` (racemic), the MIC in the assay on Candida albicans is over 64 µg/mL; with Exophiala dermatitidis, 64 µg/mL; in assay [1], 0.5 µg/mL; in the assay with Aspergillus fumigatus it was 32 µg/mL.
